Laboratory results from ChEMBL document CHEMBL1149888 (Bioorg Med Chem, 2008).

Experiments:
Acetylcholinesterase = Acetylcholinesterase (Electrophorus electricus, UniProt O42275); assay: Inhibition of electric eel AChE type 6S by Ellman's assay
[1] = Selectivity ratio of IC50 for electric eel AChE to IC50 for equine serum BuChE
[2] = Antioxidant scavenging activity against AAPH-induced peroxyl radical assessed as trolox equivalent per uM of compound by ORAC-fluorescein assay; assay type: physicochemical
How it was run: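 Peroxyl radicals generated by AAPH (12 mM final) at 37 °C in 75 mM phosphate buffer pH 7.4. Sample (0.5–10 µM) was preincubated 15 min with fluorescein (300 nM final), then AAPH added. Fluorescence (ex 485/em 535 nm) read every 60 s for 90 min. Net AUC vs blank was calibrated against Trolox (1–8 µM final). Each run fourfold, at least four independent runs.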

Butyrylcholinesterase = Butyrylcholinesterase (Equus caballus, UniProt Q9N1N9); assay: Inhibition of equine serum BuChE by Ellman's assay
Sequence of Butyrylcholinesterase (Q9N1N9 whole entry): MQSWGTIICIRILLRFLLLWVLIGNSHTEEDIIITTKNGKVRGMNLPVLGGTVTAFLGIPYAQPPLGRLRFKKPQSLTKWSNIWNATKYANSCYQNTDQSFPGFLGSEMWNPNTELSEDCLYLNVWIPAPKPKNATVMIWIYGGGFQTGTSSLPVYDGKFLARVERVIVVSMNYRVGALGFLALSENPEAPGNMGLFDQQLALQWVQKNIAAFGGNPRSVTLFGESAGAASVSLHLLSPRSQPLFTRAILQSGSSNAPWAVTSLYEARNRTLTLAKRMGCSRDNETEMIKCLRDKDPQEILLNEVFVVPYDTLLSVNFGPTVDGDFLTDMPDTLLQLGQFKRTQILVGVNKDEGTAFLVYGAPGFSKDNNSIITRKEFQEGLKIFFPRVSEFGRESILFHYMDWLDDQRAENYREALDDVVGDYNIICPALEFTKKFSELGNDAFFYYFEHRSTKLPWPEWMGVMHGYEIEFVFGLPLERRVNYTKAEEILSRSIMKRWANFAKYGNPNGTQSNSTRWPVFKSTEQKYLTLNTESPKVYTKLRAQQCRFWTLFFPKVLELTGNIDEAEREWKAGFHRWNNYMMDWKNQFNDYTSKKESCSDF
How it was run: (§1)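 Ellman photometric assay with electric eel AChE (type VI-S) or equine serum BChE (enzyme solution 2.5 U/mL) in phosphate buffer, pH 8.0. Enzyme and inhibitor stand together for 5 min, then DTNB is added. The reaction starts with acetylthiocholine (AChE) or butyrylthiocholine (BChE), and A412 is read 2.5 min later at 25 °C. At least five concentrations (highest 10^-4 M final) are run in triplicate. Percent activity versus the no-inhibitor reference is plotted against log concentration; each value is the mean of ≥3 independent runs.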

[3] = Cytotoxicity against mouse brain N11 cells from by MTT assay; assay type: cell-based
How it was run: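 N11 microglia (embryonic mouse brain, retrovirus-immortalized) were kept in DMEM with 10% heat-inactivated FCS and 2 mM glutamine. Cells were seeded at 5×10³/well and grown 24 h, then exposed 24 h to compound or solvent in phenol-red-free medium with 1% FCS.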

[4] = target: Acetylcholinesterase (Electrophorus electricus) (UniProt O42275); assay: Inhibition of electric eel AChE at 10 uM by Ellman's assay; how it was run: as §1
Sequence of Acetylcholinesterase (Electrophorus electricus) (O42275 24-633 limits assumed): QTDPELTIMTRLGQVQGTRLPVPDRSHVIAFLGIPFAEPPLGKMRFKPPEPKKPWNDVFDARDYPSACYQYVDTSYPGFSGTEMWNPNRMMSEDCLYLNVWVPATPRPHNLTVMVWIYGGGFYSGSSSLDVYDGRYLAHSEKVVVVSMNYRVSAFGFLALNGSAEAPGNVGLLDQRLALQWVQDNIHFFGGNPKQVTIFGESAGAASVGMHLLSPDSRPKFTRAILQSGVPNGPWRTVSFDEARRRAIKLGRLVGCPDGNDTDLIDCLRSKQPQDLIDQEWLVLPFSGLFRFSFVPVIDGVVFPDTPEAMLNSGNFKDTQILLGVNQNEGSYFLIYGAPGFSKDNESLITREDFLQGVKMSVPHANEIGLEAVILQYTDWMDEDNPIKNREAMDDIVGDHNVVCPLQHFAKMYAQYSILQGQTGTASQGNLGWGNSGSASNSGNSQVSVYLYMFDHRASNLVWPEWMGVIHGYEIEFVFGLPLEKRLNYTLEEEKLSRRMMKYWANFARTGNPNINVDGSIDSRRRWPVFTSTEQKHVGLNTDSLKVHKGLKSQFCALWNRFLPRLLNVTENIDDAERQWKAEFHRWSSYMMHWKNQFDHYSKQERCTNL

Sequence of Acetylcholinesterase (O42275 whole entry): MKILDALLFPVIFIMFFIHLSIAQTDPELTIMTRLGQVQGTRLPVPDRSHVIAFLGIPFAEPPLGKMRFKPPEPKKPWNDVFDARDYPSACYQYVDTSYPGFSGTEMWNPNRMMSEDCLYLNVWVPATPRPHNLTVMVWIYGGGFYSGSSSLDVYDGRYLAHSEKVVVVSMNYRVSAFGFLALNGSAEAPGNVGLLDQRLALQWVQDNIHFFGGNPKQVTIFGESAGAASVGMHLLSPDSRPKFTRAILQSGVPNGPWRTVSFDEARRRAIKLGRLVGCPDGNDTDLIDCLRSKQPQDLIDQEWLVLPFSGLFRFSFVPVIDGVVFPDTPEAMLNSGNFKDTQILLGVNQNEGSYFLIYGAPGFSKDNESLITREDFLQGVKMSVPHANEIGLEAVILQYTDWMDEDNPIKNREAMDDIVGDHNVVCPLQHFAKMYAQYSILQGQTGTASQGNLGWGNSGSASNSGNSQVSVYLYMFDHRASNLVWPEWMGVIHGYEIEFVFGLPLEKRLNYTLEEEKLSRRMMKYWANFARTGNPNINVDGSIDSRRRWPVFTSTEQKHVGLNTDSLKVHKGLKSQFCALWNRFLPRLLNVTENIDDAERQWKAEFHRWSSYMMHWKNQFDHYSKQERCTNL

Work on `O=C(CCCCC1CCSS1)NCCC/N=c1/c2ccc(Cl)cc2nc2n1CCC2` (stereo unspecified) yielded an IC50 (Acetylcholinesterase) of 2840 nM, a Ratio IC50 [1] of 1.1 and an Activity [2] of 0.8. It also gave an IC50 (Butyrylcholinesterase) of 2580 nM and an IC50 [3] of 7.51 µM.

In the case of `NCCCCC/N=c1/c2ccc(Cl)cc2nc2n1CCC2`, the IC50 (Acetylcholinesterase) is reported as 170 nM, the Ratio IC50 [1] is reported as 0.9 and the IC50 (Butyrylcholinesterase) is reported as 190 nM.

`NCCCCCCCC/N=c1/c2ccc(Cl)cc2nc2n1CCC2` gave an IC50 (Acetylcholinesterase) of 130 nM, a Ratio IC50 [1] of 10.7 and an Activity [2] of 0.1. For the same compound, the IC50 (Butyrylcholinesterase) was 12 nM and the IC50 [3] was 6.27 µM.

`O=C(CCCCC1CCSS1)NCCCCCCCC/N=c1/c2ccc(Cl)cc2nc2n1CCC2` (stereo unspecified) gave an IC50 (Acetylcholinesterase) of 468 nM, a Ratio IC50 [1] of 82 and an Activity [2] of 0.5. For the same compound, the IC50 (Butyrylcholinesterase) was 5.7 nM and the IC50 [3] was 10.2 µM.

`O=C(CCCCC1CCSS1)NCCCCC/N=c1/c2ccc(Cl)cc2nc2n1CCC2` (stereo unspecified) showed an IC50 (Acetylcholinesterase) of 4380 nM, a Ratio IC50 [1] of 83 and an IC50 (Butyrylcholinesterase) of 53 nM.

`O=C(CCCCC1CCSS1)NCCCCCC/N=c1/c2ccc(Cl)cc2nc2n1CCC2` (stereo unspecified) gave an IC50 (Acetylcholinesterase) of 740 nM, a Ratio IC50 [1] of 28.8 and an IC50 (Butyrylcholinesterase) of 26 nM.

`N=c1c2ccccc2nc2n1CCC2` showed a Ratio IC50 [1] of 1.8.

In the case of `NCCC/N=c1/c2ccc(Cl)cc2nc2n1CCC2`, the IC50 (Acetylcholinesterase) is reported as 19000 nM, the Ratio IC50 [1] is reported as 1.9 and the IC50 (Butyrylcholinesterase) is reported as 10200 nM.

Work on `NCCCC/N=c1/c2ccc(Cl)cc2nc2n1CCC2` yielded an IC50 (Acetylcholinesterase) of 480 nM, a Ratio IC50 [1] of 0.7 and an IC50 (Butyrylcholinesterase) of 720 nM.

For `c1ccc(C/N=c2/c3ccccc3nc3n2CCCCCCC3)cc1`, the IC50 (Acetylcholinesterase) was > 500000 nM and the IC50 (Butyrylcholinesterase) was 1100 nM.

In the case of `NCCCCCCC/N=c1/c2ccc(Cl)cc2nc2n1CCC2`, the IC50 (Acetylcholinesterase) is reported as 4060 nM, the Ratio IC50 [1] is reported as 5.7 and the IC50 (Butyrylcholinesterase) is reported as 710 nM.

`O=C(O)CCCCC1CCSS1` (stereo not drawn) [LIPOIC ACID, ALPHA] gave an Activity [2] of 0.6.

For `O=C(CCCCC1CCSS1)NCCCCCCC/N=c1/c2ccc(Cl)cc2nc2n1CCC2` (stereo unspecified), the IC50 (Acetylcholinesterase) was 1940 nM, the Ratio IC50 [1] was 134 and the IC50 (Butyrylcholinesterase) was 14 nM.

Work on `Clc1ccc2/c(=N/CCCCCCCC/N=c3/c4ccc(Cl)cc4nc4n3CCC4)n3c(nc2c1)CCC3` yielded an IC50 (Acetylcholinesterase) of 50 nM and an IC50 (Butyrylcholinesterase) of 45 nM.

For `O=C(CCCCC1CCSS1)NCCCCCCCC/N=c1/c2ccccc2nc2n1CCCCCC2` (stereo unspecified), the Ratio IC50 [1] was > 5000, the Activity [2] was 0.4 and the IC50 (Butyrylcholinesterase) was 23 nM. The inhibition [4] was < 10% and the IC50 [3] was 6.54 µM.

`NCCCCCCCC/N=c1/c2ccccc2nc2n1CCCCCC2` showed an IC50 (Acetylcholinesterase) of 3400 nM, a Ratio IC50 [1] of 73.9 and an Activity [2] of 0.1. It also gave an IC50 (Butyrylcholinesterase) of 46 nM and an IC50 [3] of 3.74 µM.

With `CCCC/N=c1/c2ccc(Cl)cc2nc2n1CCC2` the Ratio IC50 [1] was 1.7.

`NCCCCCC/N=c1/c2ccc(Cl)cc2nc2n1CCC2` showed an IC50 (Acetylcholinesterase) of 1490 nM, a Ratio IC50 [1] of 3.9 and an Activity [2] of 0.2. The IC50 (Butyrylcholinesterase) was 380 nM and the IC50 [3] was 6.01 µM.

For `O=C(CCCCC1CCSS1)NCCCC/N=c1/c2ccc(Cl)cc2nc2n1CCC2` (stereo unspecified), the IC50 (Acetylcholinesterase) was 4580 nM, the Ratio IC50 [1] was 27.1 and the IC50 (Butyrylcholinesterase) was 170 nM.
